# Legend:
# Rattus norvegicus [1] = assay: Cholesterol-lowering activity in propylthiouracil-induced hypercholesterolemic rat model assessed as change in plasma cholesterol at 10 mg/kg administered intragastrically relative to control; assay type: functional; settings: route intragastric
# Outline: (§1)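 Male rats made hypercholesterolemic with propylthiouracil; compounds given intragastrically. Read-out is the percent change in plasma cholesterol concentration versus control. n=8 for control and for treated animals. Significance is by Student's t, with t greater than 1.65 taken as p < 0.05.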
# Rattus norvegicus [2] = assay: Cholesterol-lowering activity in propylthiouracil-induced hypercholesterolemic rat model assessed as change in plasma cholesterol at 5 mg/kg administered intragastrically relative to control; assay type: functional; settings: route intragastric; outline: as §1
# Mus musculus [3] = assay: Uterotropic activity in immature mouse assessed as change in uterus weight at 25 mg/kg, sc relative to control; assay type: Functional, organism-based; parameters: dose 25 mg/kg, route subcutaneous; settings: in vivo
# Outline: (§2)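 Immature mice dosed subcutaneously or intragastrically. Uterine weight (mg) is compared between treated and control groups, reported as mean ± spread. n=10 for control and for treated animals.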
# Mus musculus [4] = assay: Uterotropic activity in immature mouse assessed as change in uterus weight at 250 mg/kg administered intragastrically relative to control; assay type: organism-based; parameters: dose 250 mg/kg, route intragastric; settings: in vivo, po; outline: as §2
# Rattus norvegicus [5] = assay: Hypolipidemic activity in normal rat assessed as reduction in cholesterol level at 0.2 % administered in diet for 5 days; assay type: functional; parameters: scale not given: the % may be the effect or the level left
# Outline: (§3)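 Normal rats received compound at 0.2% in the diet. Plasma cholesterol and triglyceride are expressed as % of control. n=8 for control and for treated animals. Significance is by Student's t, with t greater than 1.65 taken as p < 0.05.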
# Rattus norvegicus [6] = assay: Hypolipidemic activity in normal rat assessed as reduction in triglyceride level at 0.2 % administered in diet for 5 days; assay type: functional; parameters: scale not given: the % may be the effect or the level left; outline: as §3
# Rattus norvegicus [7] = assay: Cholesterol-lowering activity in propylthiouracil-induced hypercholesterolemic rat model assessed as change in plasma cholesterol at 20 mg/kg administered intragastrically relative to control; assay type: functional; settings: route intragastric; outline: as §1
# Mus musculus [8] = assay: Uterotropic activity in immature mouse assessed as change in uterus weight at 625 mg/kg, sc relative to control; assay type: organism-based; parameters: dose 625 mg/kg, route subcutaneous; settings: in vivo; outline: as §2
# Mus musculus [9] = assay: Uterotropic activity in immature mouse assessed as change in uterus weight at 250 mg/kg, sc relative to control; assay type: organism-based; parameters: dose 250 mg/kg, route subcutaneous; settings: in vivo; outline: as §2
Activity (Mus musculus [3]) [mg],Activity (Mus musculus [9]) [mg],Compound,Activity (Rattus norvegicus [1]) [%],also measured
,,CCOC(=O)C(C)(C)Oc1ccc2c(c1)CCc1c-2ccc2c1CCC2(C)C,-9,
16.4,,CCN(CC)CCOc1ccc2c(c1)CCc1c-2ccc2c1CCC2(C)C.O=C(O)C(=O)O,-19,Activity (Rattus norvegicus [2]): -14%
17.2,,CC(C)(Oc1ccc2c(c1)CCc1c-2ccc2c1CCC2(C)C)C(=O)O,-18,Activity (Mus musculus [4]): 8.4 mg; Activity (Rattus norvegicus [5]): 75%; Activity (Rattus norvegicus [6]): 69%
,22.6,CC1(C)CCc2c1ccc1c2CCc2cc(O)ccc2-1,-16,Activity (Rattus norvegicus [7]): -10%; Activity (Rattus norvegicus [2]): 4%; Activity (Mus musculus [8]): 34.9 mg
11.2,,CC1(C)CCc2c1ccc1c2CCc2cc(OCCN3CCCC3)ccc2-1,-17,Activity (Rattus norvegicus [2]): -5%; Activity (Mus musculus [4]): 8.1 mg
,,CCOC(=O)C(C)(C)Oc1ccc(Cl)cc1 [CLOFIBRATE],1,Activity (Rattus norvegicus [5]): 72%; Activity (Rattus norvegicus [6]): 43%
,,CCOC(=O)COc1ccc2c(c1)CCc1c-2ccc2c1CCC2(C)C,8,
,22.6,COc1ccc2c(c1)CCc1c-2ccc2c1CCC2(C)C,1,
,15.7,COC(=O)CCC(=O)OCC(C)(C)Oc1ccc2c(c1)CCc1c-2ccc2c1CCC2(C)C,-18,
,,CC(Oc1ccc2c(c1)CCc1c-2ccc2c1CCC2(C)C)C(=O)O (configuration not stated),3,
20.6,,CC(C)(COC(=O)CCC(=O)O)Oc1ccc2c(c1)CCc1c-2ccc2c1CCC2(C)C,-7,
,13.4,CC(C)(CO)Oc1ccc2c(c1)CCc1c-2ccc2c1CCC2(C)C,-25,
,,CN1C(=O)[C@@H]2CC[C@@H]1[C@@H](OC(=O)C(C)(C)Oc1ccc3c(c1)CCc1c-3ccc3c1CCC3(C)C)C2,-4,
